From PubChem BioAssay
Phagocytosis inh: inhibitors of macrophage phagocytosis, primary screen, imaging, J774A.1 cells, IgG beads. inhibition, % at 5 µM. AID 1029, 2008. J774A.1 macrophage IgG-bead phagocytosis. 110,000 compounds, 0.07% hits;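 active means inhibition above the mean of the plate negative controls plus 5 SD, cut at about 13% in these data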;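 further: phagocytic index as fraction of beads internalized from green versus red external bead signal; plate controls were DMSO negative control for no effect and cytochalasin-D positive control for full effect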
BB579 growth dn: growth inhibitors of yeast BB579 in restrictive medium, primary screen, yeast lifespan-shortening project, S. cerevisiae; OD615, 48 h; inhibition, % at 10 µM; 140,000 compounds, 0.51% hits; AID 804, 2007;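 active means inhibition above a set limit, 3 SD over the mean compound inhibition, cut at about 44% in these data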
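System: Saccharomyces cerevisiae DeaD strain BB579, replicative lifespan model yeast. Buffer or medium: restrictive glucose-based CSMM-D medium. Doses: one dose, 10 µM compound with 0.25% DMSO. Timing: 4 h preincubation and 48 h exposure at 30 °C. Detection: turbidity as optical density at 615 nm. Benchmarks: amphotericin B 10 µg/mL, positive.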
RAM inhibit: inhibitors of the yeast RAM network, primary screen, dse1pr::URA3 reporter, 5-FOA selection | inhibition, % at 50 µM | S. cerevisiae dse1pr::URA3 reporter, 5-FOA growth OD615, 2 d; analog-sensitive cbk1-as2 kinase mutant strain | AID 868, 2007 | 190,000 compounds, 1.8% hits;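 active means inhibition above a set limit, 3 SD over mean compound inhibition, cut at about 8.4% in these data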;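 further: 0% = DMSO-only wells with no growth and 100% = 10 µM 1-NA-PP1 full growth; inhibition rescues growth on 5-FOA so higher OD means more RAM inhibition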
Yeast lifespan up: compounds extending yeast replicative lifespan, primary screen, S. cerevisiae, OD615 | S. cerevisiae growth with nicotinamide; deaD strain in restrictive glucose medium | 130,000 compounds, 0.68% hits | inhibition of the nicotinamide effect, % at 10 µM;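 active means inhibition above a set limit, placed 3 SD over the median of all compounds, cut at about 26% in these data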;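 further: 0% = nicotinamide-treated wells and 100% = cells grown without nicotinamide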
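System: Modified budding yeast, DeaD strain | Buffer or medium: Restrictive glucose medium | Also added: 1.5 mM nicotinamide | Doses: 10 µM single point, 0.25% DMSO | Schedule: 48 h compound exposure at 30 °C, humidified | Detection: Absorbance at 615 nm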
* = called active by the depositor; . = no result shown. An excerpt weighted towards active compounds, which were near 2.7% of everything screened.

SMILES	Phagocytosis inh	BB579 growth dn	RAM inhibit	Yeast lifespan up
Cc1nnc(SCCCN2C(=O)c3ccccc3C2=O)o1	-2	-23	1	8
CC(C)Cn1c(-c2cccs2)nc2nc3ccccc3nc21	-1	-31	0	-20
Clc1ccc(CSc2cc3c(nn2)-c2ccccc2CC3)cc1	-3	-43	10*	-2
Cc1nc2ccc(NC(=O)c3cc([N+](=O)[O-])cc([N+](=O)[O-])c3Cl)cc2s1	-6	89*	1	-11
O=C(Nc1ccc(S(=O)(=O)Nc2ncccn2)cc1)c1cnc(Cl)c(Cl)c1	.	.	11*	.
C=CCNC(=S)N(CC=C)C1CCS(=O)(=O)C1 (configuration not stated)	-3	-6	0	2
O=C(O)c1cnc(-c2ccccc2)nc1Oc1ccc(Cl)cc1	.	.	3	.
CCN(C(=O)Cc1ccc(Br)cc1)C1CCCCC1	-2	-38	0	4
Cc1cc(C)n(C(=O)CNC(=O)COc2ccccc2)n1	0	18	0	-12
O=c1[nH]c(=O)n(Cc2ccccc2)c2c1C(C(F)(F)F)(C(F)(F)F)N=C(c1ccco1)N2	.	18	2	-6
CC(C)N1C/C(=C/c2cccnc2)C(=O)/C(=C/c2cccnc2)C1	3	-56	2	41*
COc1cc(S(=O)(=O)N(Cc2ccc(C)cc2)Cc2ccco2)ccc1-n1cnnn1	-1	-47	9.0*	-5
CCCCNC(=O)C(=O)NC(C)CCc1ccccc1 (configuration not stated)	-3	-10	0	-10
O=S(=O)(NCCSCc1c(Cl)cccc1Cl)c1ccc2c(c1)OCCO2	0	-56	8.8*	4
COc1ccc(C2CC(c3ccccc3)=NN2C(=O)COC(=O)C2CC2)cc1 (configuration not stated)	0	-21	7	4
O=C(COC(=O)Cc1ccc(S(=O)(=O)N2CCCCC2)s1)Nc1ccc2c(c1)OCO2	-1	-30	9.4*	-15
O=C(/C=C/N1CCOCC1)c1ccc(-c2ccccc2)cc1	-2	99*	2	-32
COc1ccc(C(=O)NCC(=O)NCCc2c[nH]c3ccccc23)cc1OC	.	.	1	.
COc1ccc(CC(=O)Nc2ccc(C(=O)O)cc2NC(=O)Cc2ccc(OC)cc2)cc1	.	.	3	.
CCOc1ccccc1C(=O)Nc1ccccc1-c1ccccc1	-5	-25	9.6*	-3
CCOC(=O)c1c(C)oc2c1c(C=NCC1CCCO1)c(O)c1ccccc12 (configuration not stated)	.	-62	6	29*
O=C(c1ccc(COc2c(F)c(F)cc(F)c2F)o1)N1CCN(c2ccccc2)CC1	.	-18	11*	.
CC(C)CNC(=O)c1oc2ccccc2c1COc1ccccc1	-3	-12	8.9*	-2
CC(=O)c1c(C)[nH]c(C(=O)OC2CCCCC2=O)c1C (configuration not stated)	-1	-17	2	142*
Cc1cc(C(=O)COC(=O)c2ccc[nH]c2=O)c(C)n1C	-5	-9	3	5
SMILES	Phagocytosis inh	BB579 growth dn	RAM inhibit	Yeast lifespan up
COc1ccc(S(=O)(=O)N2Cc3ccccc3CC2C(=O)Nc2nccs2)cc1 (configuration not stated)	.	-54	2	-20
COc1ccc(COc2cc(-c3cccc(OC)c3)nc3ccc(NC(=O)c4ccc(Cl)cc4)cc23)cc1	.	-42	8.4*	3
CCCN(CCC)C(=O)CSc1nc2ccccc2c(=O)n1CC1COc2ccccc2O1 (configuration not stated)	.	-38	9.0*	-16
CC1CC(C)(C)NC(=S)N1CCCC(=O)N1CCN(c2ccccc2F)CC1 (configuration not stated)	-5	4	0	0
O=C(NCCC1=CCCCC1)c1ccc(Cl)cc1	.	.	0	.
O=[N+]([O-])c1ccccc1-c1ccc(C(=S)N2CCCC2)o1	.	.	2	.
CCc1c(C)c(C#N)c2nc3ccccc3n2c1Cl	-7	18	6	28*
COCCCNC(=O)c1c(N)n(-c2ccc(S(N)(=O)=O)cc2)c2nc3ccccc3nc12	-2	-35	7	-8
COCCNCC(=O)N1CCCCCC1	.	.	0	.
C=CCN1C(=O)C(Cc2ccc(OCC)cc2)S/C1=N\N=C\c1cccs1 (configuration not stated)	-2	-44	9.3*	30*
COCCNC(=O)C(c1ccc(C)o1)N(Cc1ccc(OC)cc1)C(=O)Cn1nnc2ccccc21 (configuration not stated)	-1	-48	11*	0
O=c1c(Cl)c(NCCCO)cnn1-c1nc2ccccc2[nH]1	.	-28	0	81*
CSc1nc2ccccc2cc1/C=C(\C#N)c1ccccc1	.	-62	6	-6
CC(C)Oc1ccccc1/C=N/Nc1ccccc1[N+](=O)[O-]	-10	-39	8.5*	-2
COc1ccccc1N(CC(O)COc1ccccc1)S(=O)(=O)c1ccccc1 (configuration not stated)	3	-44	5	9
Cc1cc(CSc2ccccc2)ccc1NC(=O)COc1ccccc1	0	-27	8.6*	-5
CCCS(=O)(=O)N1CCN(C(=O)COc2ccc(OC)cc2)CC1	2	-13	-1	-2
CCOC(=O)c1c(CSC(=N)N)n(-c2ccc(C)cc2)c2cc(Br)c(OC(C)=O)cc12	.	-93	11*	-8
CNS(=O)(=O)c1ccc(NC(=O)C2c3ccccc3Oc3ccccc32)cc1	1	-18	3	3
CCN(CC)S(=O)(=O)c1ccc(NC(=O)C2c3ccccc3Oc3ccccc32)cc1	-9	-54	8.6*	3
CCOC(=O)c1cnn(-c2ccccc2)c1-n1cccc1C(=O)C(=O)N(CC)CC	.	.	-1	.
C/C=N/NC(=O)CCNC(=O)c1ccccc1	0	-53	0	3
O=C(CSc1nnc(-c2ccccc2F)n1CCc1ccccc1)Nc1ccc2[nH]c(=O)[nH]c2c1	-2	-13	9.0*	-2
CS/C(=N\S(=O)(=O)c1cccs1)Nc1ccc(Cl)cc1	-10	-35	0	6
CCc1nnc(NS(=O)(=O)c2ccc(NC(=O)/C=C/c3ccccc3Cl)cc2)s1	.	.	8.8*	.
SMILES	Phagocytosis inh	BB579 growth dn	RAM inhibit	Yeast lifespan up
CNCc1ccccc1OCc1ccc(F)cc1	.	.	1	.
CCn1ncc(N(C)N)c(Cl)c1=O	.	.	2	.
COc1ccc(S(=O)(=O)N2CC(O)CC2C(=O)OCc2nc3sc(C)c(C)c3c(=O)[nH]2)cc1 (configuration not stated)	-1	-43	0	0
Cc1cccc(N2CCN(C(=S)c3ccc(-c4ccccc4[N+](=O)[O-])o3)CC2)c1	3	-65	11*	4
Cc1nn(Cc2ccccc2)c(C)c1NC(=O)CSc1nnc(-c2cc(Cl)ccc2O)n1C	3	-24	0	-17
Cc1[nH]c2ccccc2c1/C=N/NS(=O)(=O)c1ccccc1	.	.	0	.
